Screening results from PubChem BioAssay.
Most compounds without a hit are left out; they make up all but 1.9% or so of the library.
CHRM5 agonist: CHRM5 agonism in calcium assay; P08912; CHO-K1 hM5 cells, Fluo-8 calcium fluorescence; 0% DMSO wells, 100% maximal acetylcholine response; activation, % at 3 µM; 360,000 compounds, 0.19% hits; AID 624037;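 active = activation above the run's mean over test compounds plus 3 SD, cut at about 23% in these data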;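 also: signal is peak over basal fluorescence ratio across the kinetic read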
Target sequence (P08912 whole entry, looked up): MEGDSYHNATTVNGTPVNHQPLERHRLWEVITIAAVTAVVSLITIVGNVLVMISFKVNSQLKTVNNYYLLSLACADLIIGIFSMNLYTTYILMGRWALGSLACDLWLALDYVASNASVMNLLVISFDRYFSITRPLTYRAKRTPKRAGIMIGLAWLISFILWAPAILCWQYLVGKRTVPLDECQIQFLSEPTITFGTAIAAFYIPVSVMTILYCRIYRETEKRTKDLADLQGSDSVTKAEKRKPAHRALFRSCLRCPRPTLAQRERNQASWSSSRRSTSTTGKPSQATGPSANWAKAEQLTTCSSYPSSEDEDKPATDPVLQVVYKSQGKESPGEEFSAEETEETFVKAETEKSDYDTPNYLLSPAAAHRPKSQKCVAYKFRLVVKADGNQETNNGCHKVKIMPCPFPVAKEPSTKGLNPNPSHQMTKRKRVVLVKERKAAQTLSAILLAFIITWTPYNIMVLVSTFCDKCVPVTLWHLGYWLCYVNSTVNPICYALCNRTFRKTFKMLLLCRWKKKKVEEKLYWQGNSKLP
CHRM5 antagonist: antagonists of human muscarinic M5 receptor (CHRM5) | CHO-hM5 cells, Fluo-8 calcium fluorescence, ACh EC80 | inhibition, % at 3 µM | 360,000 compounds, 0.59% hits | P08912 | AID 624040;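 active = inhibition above a per-plate cutoff, the mean of that plate's test compounds plus 3 SD, cut at about 27% in these data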
M5 PAM: positive allosteric modulators of human muscarinic M5 receptor. P08912. CHO-K1 hM5, Fluo-8 calcium, ACh EC20 PAM; 0% = ACh EC20, 100% = ACh EC100. activation, % at 3 µM. 360,000 compounds, 0.3% hits. AID 624038;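 active = activation above the run cutoff, the mean activation of all test compounds plus 3 SD, cut at about 18% in these data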
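Assay system: CHO-K1 hM5 cells / Incubation: Fluo-8 loading 80 min at 37 °C plus 30 min room temperature / Technique: Fluo-8 calcium dye fluorescence, kinetic read / Repeats: single replicate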
CHRM4 antagonist: blocks acetylcholine activation of human M4 receptor; P08173; 360,000 compounds, 0.73% hits; inhibition, % at 3 µM; CHO-hM4 cells, ACh EC80, Fluo-8 calcium fluorescence;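 active = inhibition above its plate's cutoff, the mean inhibition of sample wells plus 3 SD, cut at about 27% in these data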
M4 PAM: CHRM4 positive allosteric modulation; 360,000 compounds, 0.4% hits; activation, % at 3 µM; CHO-K1 hM4/Gqi5, Fluo-8 calcium fluorescence, ACh EC20; 0% = ACh EC20, 100% = maximal ACh; AID 624126;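 active = activation above its plate's cutoff, the mean activation of sample wells plus 3 SD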
CHRM4 agonist: CHRM4 agonism in calcium assay; P08173; CHO-K1 hM4/Gqi5, Fluo-8 calcium fluorescence; vehicle 0%, full acetylcholine response 100%; activation, % at 3 µM; 360,000 compounds, 0.14% hits;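 active = activation above the run mean over all test wells plus 3 SD, cut at about 32% in these data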;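 also: peak over basal fluorescence ratio per well then scaled between controls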
Large screens that a line does not name were inactive; ! = a repeat was not active.

CN(Cc1ccc(OC(F)F)cc1)C(=O)c1cccc(S(=O)(=O)N2CCN(c3ccccc3)CC2)c1	CHRM5 antagonist 28.8, CHRM4 antagonist 38.9
COc1ccc(C/C(C)=N/NC(=O)c2cccnc2)cc1	M5 PAM 19, M4 PAM 33
COc1cc(F)ccc1S(=O)(=O)N1CCN(C23CC4CC(CC(C4)C2)C3)CC1	none
Cc1nc2ccccc2nc(C)c1=NOCc1cccc(F)c1	none
CC1CCCN(C(=S)NCCc2ccccc2)C1 (stereo not drawn)	M5 PAM 19.3
O=C(CN1CCC(c2nc3ccccc3s2)CC1)NCc1ccccc1	none
COc1ccc(-c2nnc(N3CCOCC3)c3ccccc23)cc1	none
O=C(C1CC1)N1c2ccccc2Sc2ccccc21	none
C=CCn1c(C)c(C(C)=O)c(N2CCN(c3ccccc3)CC2)nc1=S	CHRM4 antagonist 30
O=C(C1CC1)N1CCC(c2nc(-c3ccc(S(=O)(=O)N4CCCC4)cc3)no2)CC1	CHRM5 antagonist 66.0
COc1ccc(/C=C2\COc3ccccc3C2=O)cc1OC	none
Cc1ccccc1N1CCN(CCN2C(=O)CC(=C3c4ccccc4-c4ccccc43)C2=O)CC1	none
CCC(Sc1nc2c(cnn2-c2ccc(Cl)cc2)c(=O)[nH]1)C(=O)OC (stereo not drawn)	CHRM4 antagonist 40.5
O=C(O)CP(=O)(c1ccccc1)c1ccccc1	M4 PAM 21.9
Cc1ccccc1NC(=O)CSc1nc2ccccc2c2nc(CCn3cncc3C)nn12	none
CCNC(=S)NNC(=O)c1csc2c1CCCC2	M4 PAM 20
CN(Cc1ccon1)C(=O)c1ccc2nc(Cc3cccc(Cl)c3)oc2c1	M5 PAM 19
COc1ccc(/C=C2/C(=O)ON=C2c2ccccc2)cc1OC	M5 PAM 23.0
Cc1cc(OCc2cc(C(=O)N3CCC(Oc4cccnc4)CC3)no2)cc(C)c1Cl	CHRM4 antagonist 35
O=C(CCC1CCCN(C(=O)CCC(F)(F)F)C1)NCc1ccc(F)c(F)c1 (stereo not drawn)	none
C(=C\c1ccccc1)/CN1CCN(C(c2cccs2)c2nnnn2C2CCCC2)CC1 (stereo not drawn)	CHRM5 antagonist 31
CC(=O)Nc1cccc(NC(=O)CSc2ncc(-c3ccc(Cl)cc3)n2Cc2ccco2)c1	CHRM4 antagonist 29
O=C(CN1CCCC(O)C1)N1c2ccccc2Sc2ccc(C(F)(F)F)cc21 (stereo not drawn)	CHRM5 antagonist 41, CHRM4 antagonist 65
Cc1cccc(C)c1-n1c(C)cc(/C=N\Nc2ccc([N+](=O)[O-])cn2)c1C	CHRM4 antagonist 34.6
Cc1ccc(OCC(O)CN2C(=O)NC(C)(C)C2=O)c(C)c1 (stereo not drawn)	M4 PAM 19.1
CCOc1ccc(N2CC(C(=O)Nc3ccc4c(c3)OCO4)CC2=O)cc1 (stereo not drawn)	none
COc1cc(/C=C/C(=O)c2ccc([N+](=O)[O-])o2)ccc1O	none
Cc1ccc(Sc2ncccc2C(=O)NCc2cc([N+](=O)[O-])ccc2O)cc1C	none
CN1CCN(CC(=O)N2c3ccccc3Sc3ccccc32)CC1	CHRM5 antagonist 64, CHRM4 antagonist 67
O=[N+]([O-])c1ccccc1/C=N/NC1=NCCN1	M5 PAM 19.1
c1ccc(CCNc2ncnc3scc(C4COc5ccccc5O4)c23)cc1 (stereo not drawn)	CHRM4 antagonist 38
Cc1ccc(OCC(=O)Nc2ccc(S(=O)(=O)Nc3ccccn3)cc2)c(C)c1	none
O=C(NC(=S)Nc1ccc(CN2CCCCC2)cc1)c1cccc(OCc2ccccc2)c1	CHRM5 antagonist 47.6, CHRM4 antagonist 39.0
CC(=O)c1c(N2CCN(c3ccccc3)CC2)nc(=S)n(-c2ccccc2)c1C	none
Cc1cc2cc(CNC(=O)c3cccs3)ccc2n1C	none
CCOc1ccc(S(=O)(=O)NC(Cc2cnc[nH]2)C(=O)O)cc1 (stereo not drawn)	M4 PAM 21
CCCSc1nc(C)c(CC(=O)O)c(=O)[nH]1	M4 PAM 28
CN(C)c1ccc(-c2csc(C(O)c3ccc(F)cc3)n2)cc1 (stereo not drawn)	CHRM5 agonist 30, CHRM4 agonist 60
O=C(Nc1ccc(Cl)c(Cl)c1)O/N=C/c1ccncc1	CHRM5 antagonist 31.6
CN(C)c1nn(C(=O)Nc2cccc(C(F)(F)F)c2)cc1-c1ccccc1	CHRM5 antagonist 36, CHRM4 antagonist 27
O=C(C[C@H]1C/C=C/CC[C@H](Cc2ccc(F)cc2)C(=O)O[C@H](c2ccccc2)CNC1=O)NCCO	none
O=C(Nc1ccccc1Cl)N1CCCN(c2nc(-c3ccccc3)ns2)CC1	none
CC(=O)c1cccc(N=C2NC(=O)CS2)c1	none
O=c1cc2c(nn1Cc1cccc(Cl)c1)-c1ccccc1CC2	none
CCCCNc1c(-c2ccc(OC)c(Sc3ccc(OC)cc3)c2)nc2cnccn12	none
O=C1CCCC(=NNC(=O)c2cc3ccccc3cc2O)C1	CHRM5 agonist 26
CCc1ccc(N(C(=O)CNC(=O)c2ccco2)C(C(=O)NC2CCCC2)c2cccnc2)cc1 (stereo not drawn)	none
O=C1CC(=C(c2ccccc2)c2ccccc2)C(=O)N1CCCCN1CCN(c2cccc(Cl)c2)CC1	CHRM4 antagonist 40
O=C1CCC/C(=N/NC(=O)c2sc3ccccc3c2Cl)C1	CHRM5 agonist 24
COc1cc(C(=O)NNC(=O)COc2ccc(Br)cc2)ccc1OCC(=O)N1CCOCC1	none
COc1ccc(OC)c(-c2nnc3n2N=C(c2ccc(OC)c(OCC4CC4)c2)CS3)c1	CHRM4 antagonist 29
O=C(c1ccc(F)cc1)N1CCCCC(Sc2nnnn2-c2ccccc2)C1=O (stereo not drawn)	none
Cc1ccc(Nc2nc(-c3ccc(S(=O)(=O)N4CCCC4)cc3)cs2)cc1C	none
Cc1sc2ncnc(NCC(O)c3ccc([N+](=O)[O-])cc3)c2c1C (stereo not drawn)	CHRM5 antagonist 36
CN1CCN(CCCN2c3ccccc3Sc3ccc(C(F)(F)F)cc32)CC1	CHRM4 antagonist 85!
CCOC(=O)Cn1cc(C(=O)C(=O)N2CCOCC2)c2ccccc21	none
NC(=O)NN=C1C2CCCC1C(c1ccccc1)NC2c1ccccc1 (stereo not drawn)	CHRM4 antagonist 49.0
C[C@H](OC(=O)c1[nH]cnc1C(=O)N1CCN(C(=O)OC(C)(C)C)CC1)c1ccccc1	none
